Screens (PubChem)
An excerpt weighted towards active compounds, which were near 2.3% of everything screened.
TRPC6 inh: mouse TRPC6 channel inhibitors, primary screen, cell-based, HEK293, membrane potential dye; actives 1.1% (n = 310,000); Short transient receptor potential channel 6 (Mus musculus), Q61143; B-score at 10 µM; ACh-evoked depolarization; active compounds read low;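 active means B-score under library mean minus 3 SD, initial fluorescence not abnormally high, positive integrated signal ratio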;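 further: B-score derived from integrated fluorescence ratio over the kinetic read; more negative B-score means stronger inhibition of depolarization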
TRPC6 activator: mouse TRPC6 channel activators, primary screen, cell-based, HEK293, membrane potential dye; HEK293-TRPC6 membrane potential dye fluorescence; active compounds read high; actives 0.13% (n = 310,000); B-score at 10 µM; Short transient receptor potential channel 6 (Mus musculus), Q61143;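 active means B-score of the integrated fluorescence ratio above library mean plus 3 SD, and starting fluorescence ratio within library mean plus 5 SD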;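 further: higher score means more depolarization so channel activation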
TRPC4 block: inhibitors of mouse TRPC4 channel, primary screen, Fluo4 calcium, HEK293 TRPC4beta/mu-opioid cells. DAMGO-evoked Fluo4 calcium flux; active compounds read low. B-score at 10 µM. actives 0.39% (n = 300,000). AID 2247, 2010;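 active means B-score over 3 SD under the library average, no early fluorescence shift, positive overall ratio signal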
Target sequence (Q9QUQ5 whole entry, looked up): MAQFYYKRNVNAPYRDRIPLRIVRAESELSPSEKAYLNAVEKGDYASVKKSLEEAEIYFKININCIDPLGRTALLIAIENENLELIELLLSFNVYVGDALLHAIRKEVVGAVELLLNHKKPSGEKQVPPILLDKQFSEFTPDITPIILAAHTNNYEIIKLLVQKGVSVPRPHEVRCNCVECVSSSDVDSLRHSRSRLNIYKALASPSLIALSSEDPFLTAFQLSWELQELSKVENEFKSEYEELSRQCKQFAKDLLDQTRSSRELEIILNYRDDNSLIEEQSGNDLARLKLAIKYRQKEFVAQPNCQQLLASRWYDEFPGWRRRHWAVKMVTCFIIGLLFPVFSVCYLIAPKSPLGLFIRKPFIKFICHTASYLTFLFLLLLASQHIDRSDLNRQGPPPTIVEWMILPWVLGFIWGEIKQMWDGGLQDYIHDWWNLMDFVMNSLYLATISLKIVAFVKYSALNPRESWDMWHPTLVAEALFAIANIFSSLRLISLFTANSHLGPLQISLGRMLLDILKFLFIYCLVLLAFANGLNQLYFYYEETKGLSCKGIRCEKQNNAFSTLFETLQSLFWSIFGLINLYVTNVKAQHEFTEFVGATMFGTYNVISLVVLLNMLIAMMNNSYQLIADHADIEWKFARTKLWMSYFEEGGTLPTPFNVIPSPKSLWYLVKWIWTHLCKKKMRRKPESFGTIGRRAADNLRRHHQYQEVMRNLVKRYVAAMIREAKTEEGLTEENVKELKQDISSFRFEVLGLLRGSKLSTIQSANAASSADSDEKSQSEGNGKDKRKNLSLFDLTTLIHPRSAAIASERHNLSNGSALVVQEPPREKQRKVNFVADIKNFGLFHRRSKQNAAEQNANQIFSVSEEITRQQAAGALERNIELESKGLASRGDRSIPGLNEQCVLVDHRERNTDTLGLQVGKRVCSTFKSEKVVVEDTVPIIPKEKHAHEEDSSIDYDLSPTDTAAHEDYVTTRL
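test system = HEK293 cells with stable TRPC4beta plus mu-opioid receptor expression | detection = Fluo4 Ca2+ flux fluorescence | read-out = integrated fluorescence ratio relative to baseline, converted to per-well B score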
TRPC4 agonist: activators of mouse TRPC4 channel, primary screen, Fluo4 calcium, HEK293 TRPC4beta/mu-opioid cells | Fluo4 calcium fluorescence; active compounds read high | B-score at 10 µM | actives 0.49% (n = 310,000);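 active means B-score above 5 SD of library B-scores, and initial fluorescence ratio not above library mean plus 5 SD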;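 further: positive B-score marks a calcium rise read as TRPC4 activation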
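Assay system: HEK293 stable line with TRPC4beta plus mu-opioid receptor; schedule: 45 min room-temperature Fluo4 loading, 110 s read; technique: kinetic Fluo4 calcium fluorescence; evaluation: integrated baseline-normalised fluorescence ratio, converted to per-well B score; controls: buffer (low) and maximal DAMGO (high)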
TRPC4 PAM: positive allosteric modulators of TRPC4, primary screen, cell-based, mouse TRPC4beta, HEK293 mu-opioid, Fluo-4 calcium | actives 0.42% (n = 310,000) | AID 2227, 2009 | B-score at 10 µM | Short transient receptor potential channel 4 (Mus musculus), Q9QUQ5 | DAMGO EC20, Fluo-4 Ca2+ flux; active compounds read high;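 active means B-score of calcium response area above 5 SD of library B-scores, with initial fluorescence ratio within 5 SD of library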
Large screens that a line does not name were inactive.

NC(=O)C(c1cccc(Cl)c1)c1ncc(C(F)(F)F)cc1Cl (stereo not given)	TRPC4 PAM 15
O=C(CCNC(=O)c1ccc(Br)cc1)Nc1ccccc1N1CCCC1	none
CNS(=O)(=O)c1cccc(C(=O)NCC2(N3CCCCC3)CCCCC2)c1	none
COc1ccc(Br)cc1S(=O)(=O)Nc1ncccc1C	none
CCC(C)NCCC(=O)Nc1ccc(Cl)c(S(=O)(=O)Nc2ccc(Cl)cc2)c1 (stereo not given)	TRPC4 PAM 11
S=C(NCCc1ccccn1)Nc1ccccc1Cl	none
Cc1cc(NC(=O)CSCC(=O)OC(C)C(=O)N(C)Cc2ccccc2)no1 (stereo not given)	none
CC(C)(CO)NCc1c(OCc2ccc(Cl)cc2)ccc2ccccc12	TRPC6 inh -6.7
O=C(CCCCn1c(=O)c2ccccc2n(Cc2ccccc2F)c1=O)NC1CCN(Cc2ccccc2)CC1	TRPC4 PAM 12
O=C(O)C[C@H]1c2ccc(C(F)(F)F)cc2S(=O)(=O)N1C1CCCCC1	none (no result: TRPC4 block)
CCCCOc1ccc(Nc2cc(Cl)ccc2C(=O)O)cn1	TRPC4 block -7
Cc1nn(CC(=O)O)c(C)c1C	none
CCN(CC)CCn1c(NS(=O)(=O)c2ccc(Cl)cc2)nc2ccccc21	TRPC4 agonist 65
O=C(c1ccco1)N1CCc2[nH]nc(-c3ccccc3)c2C1	none
c1ccc(CN2CCN(c3nc4ccccc4s3)CC2)cc1	TRPC4 PAM 17
CC(C)COc1ncnc2c1sc1nc3c(cc12)COC(C)(C)C3	none
CCN1CCN(C(=O)C2CCN(c3nnc(C)c4c(C)n(-c5ccc(C)cc5)nc34)CC2)CC1	TRPC4 block -5
CCOc1nc(-c2ccc(Cl)cc2Cl)ccc1C#N	none
CN(C1=C(N2CCCCC2)C(=O)c2ccccc2C1=O)c1ccccc1	TRPC6 inh -7.2
CCCC(O)(c1ccc(Cl)cc1)C(CN1CCOCC1)c1ccccc1 (stereo not given)	TRPC4 block -5
Cc1cc(C)cc(N/C(N)=N/c2nc(C)cc(C)n2)c1	TRPC4 block -6
CC(SCc1ccccc1)C(=O)NCc1ccccn1 (stereo not given)	TRPC4 PAM 10
CNC[C@@H](Cc1ccccc1)NC[C@@H](CC1CCCCC1)NCCCc1ccccc1	TRPC4 agonist 77
Cc1oc(-c2ccc(Cl)cc2)nc1CN1CCC(C(=O)NCc2cccs2)CC1	TRPC4 block -6
CCOC(=O)C1(CCOc2ccccc2)CCN(Cc2cnc(SC)nc2)CC1	none
CC1CC(C)CN(CCCNC(=O)CN2C(=O)c3cccnc3Oc3ccc(Cl)cc32)C1 (stereo not given)	none
CCOc1ccc2nc(NC(=O)CN3C(=O)NC4(CCCC4)C3=O)sc2c1	none
O=C(CSc1n[nH]c(=O)n1-c1ccccc1)N1CCOCC1	none
CCN(CC)C(=O)N1c2ccccc2C=Cc2ccccc21	none
COc1ccc(C(=O)NNC(=S)NC(=O)c2ccc(Br)o2)cc1OC	none
Cc1ccc(-c2c[n+](Cc3ccc(Cl)c(Cl)c3)c3n2CCC3)cc1	TRPC4 block -8
O=c1oc2ccccc2c(O)c1/C=N/c1ncccn1	none
CCOC(=O)C1(Cc2ccccc2)CCN(Cc2cnn(C(C)C)c2)CC1	TRPC4 agonist 55
COc1cc(CNCc2c[nH]c3ccccc23)cc(OC)c1	none
CN(C)CCCN(C(=O)c1ccc(S(=O)(=O)N2CCc3ccccc3C2)cc1)c1nc2ccc(F)cc2s1	TRPC4 agonist 111
O=C(CN1CCN(c2ncc(C(F)(F)F)cc2Cl)CC1)N1CCN(c2ncc(C(F)(F)F)cc2Cl)CC1	TRPC4 agonist 93
Cc1c(C)n(C)c2ccc(C(=O)N3CCN(c4ccccn4)CC3)cc12	none
COc1cc2ccccc2c2c1CCCC2=O	TRPC4 block -6
COc1ccc(C2CC(=O)N3CN(c4ccc(C)c(Cl)c4)CSC3=C2C#N)cc1OC (stereo not given)	TRPC4 block -6
Nc1cc(N2CCCCC2)c(Cl)cc1[N+](=O)[O-]	none
Cn1cc(CNCC2CCCO2)c(-c2ccc(Oc3ccccc3)cc2)n1 (stereo not given)	TRPC4 block -7
Cc1ccc2nc3c(cc(C(=O)NCc4ccco4)c(=N)n3C3CCCC3)c(=O)n2c1	none
CCN1CCN(c2ccc(NC(=O)c3ccc(Br)o3)cc2)CC1	none
O=C(CSc1nnc(-c2ccc(Cl)cc2Cl)n1C1CCCCC1)N1CCCC1	TRPC4 block -6
CCCCc1cc(=O)oc2cc(OCC(=O)Nc3cccnc3)c(Cl)cc12	none
CC1CCc2sc(C(=O)N3CCN(c4ncccn4)CC3)cc2C1 (stereo not given)	none
Cc1cc(Nc2ccc(C)c(C)c2)c2ccccc2n1	TRPC4 block -6
O=C(Nc1ccccc1N1CCN(C(=O)c2ccc(Cl)cc2)CC1)c1cccc([N+](=O)[O-])c1	TRPC4 block -6
Fc1ccc(Sc2cc(Cl)c(-c3ccccc3)nn2)cc1	none
CCC1(C(=O)c2ccccc2)C(c2ccc([N+](=O)[O-])cc2)C1(C(=O)OC)C(=O)OC (stereo not given)	TRPC4 block -7
COc1ccccc1/C=C1\SC(=S)N(NS(=O)(=O)c2ccccc2)C1=O	none
O=C(Nc1ccc(F)cc1)C(NC1CCCCC1)c1ccccc1 (stereo not given)	none
CCc1ccc(/C=C2/SC(=S)N(CCCC(=O)Nc3ccccc3C(=O)O)C2=O)cc1	TRPC4 block -6
COCCNCC(=O)N1CCCCCC1	none
O=C(O)c1ccc(N/N=C/c2ccc(-c3cccc(Cl)c3)o2)cc1	TRPC4 block -6
COc1cc2c(cc1OC)C(C)N(CCc1ccc(Cl)cc1)CC2 (stereo not given)	TRPC4 block -6
C#Cc1ccc(CN2CCN(CCc3ccccc3)C(CCO)C2)cc1 (stereo not given)	TRPC4 agonist 43
Cc1cccc(NC(=S)NCc2ccccc2Cl)c1C	none
COc1ccc(-c2cc(C(=O)NCc3ccco3)c3ccccc3n2)cc1OC	none
